Sampled rows, rich in hits. Any-hit rate of the full collection: about 2.8%.
Bim-Mcl-1: human Bim-Mcl-1 interaction inhibition; inhibition, % at 10 µM; AID 1009; Q07820; Bead-based flow cytometry, Bim peptide-Mcl-1 binding; 190,000 compounds, 0.1% hits; in the data active means inhibition above about 40%;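 further: 0% = no compound tracer wells and 100% = peptide blocker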
Target sequence (Q07820 whole entry, looked up): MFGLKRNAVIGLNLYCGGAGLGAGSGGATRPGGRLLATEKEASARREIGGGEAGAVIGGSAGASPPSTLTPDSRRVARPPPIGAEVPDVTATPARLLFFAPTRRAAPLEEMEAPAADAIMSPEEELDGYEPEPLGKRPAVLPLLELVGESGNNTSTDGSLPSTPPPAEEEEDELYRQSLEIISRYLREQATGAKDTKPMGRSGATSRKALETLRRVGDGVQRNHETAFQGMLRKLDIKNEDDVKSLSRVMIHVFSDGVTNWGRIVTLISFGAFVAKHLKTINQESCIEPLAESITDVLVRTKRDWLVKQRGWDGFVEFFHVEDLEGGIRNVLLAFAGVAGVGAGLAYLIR
Calb biofilm kill: mixture kills Candida albicans biofilm cells | C. albicans biofilm persisters + clotrimazole, fluorescence viability; primary screen in compound mixtures of four per well | inhibition, % at 7.6 µM | 120,000 compounds, 0.02% hits | AID 1242;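 active means inhibition above 30.3% in the primary screen of four-compound pools, then above 30% when the compound was retested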;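 further: compounds exposed to preformed 24 h biofilms for 48 h; 0% = untreated biofilm control and 100% = clotrimazole plus chlorhexidine kill blank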
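Test system: C. albicans biofilms. Buffer or medium: RPMI/MOPS medium, pH 7.0. Timing: 48 h compound exposure at 37 °C. Technique: Alamar Blue fluorescence. Evaluation: percent inhibition of biofilm viability.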
Arbovirus anti: blocks arbovirus infection | inhibition, % at 10 µM | 200,000 compounds, 0.37% hits | arbovirus infection cell-based antiviral screen; in the data active means inhibition above about 30%
Mcl1 Noxa PPI: Mcl-1/Noxa interaction inhibition. Q07820. TR-FRET Mcl-1/Noxa peptide binding, 2 h. inhibition, % at 21.7 µM. 220,000 compounds, 1.5% hits;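 active means compounds that cut the protein-peptide binding signal by more than 50% relative to plate controls in a single-dose test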;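 further: His-tagged Mcl-1 with rhodamine Noxa BH3 peptide and terbium anti-His antibody; 0% = Mcl-1 plus Noxa peptide wells and 100% = peptide-only wells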
Mcl1-Bid inh: Mcl-1/Bid interaction inhibition. AID 1021. inhibition, % at 21.7 µM. 220,000 compounds, 0.97% hits. Q07820. TR-FRET Mcl-1/Bid-Dy647 peptide binding, 1536-well;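 active means compounds that cut the binding signal by more than half at the single screening dose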;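 further: His-tagged Mcl-1 with europium anti-His antibody binding Bid BH3 peptide; 0% = Mcl-1 plus peptide wells and 100% = peptide-only wells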
m-calpain inh: calpain II (pig) inhibition; purified calpain II, fluorogenic peptide substrate, 30 min; inhibition, % at 16 µM; 220,000 compounds, 0.37% hits; AID 1236;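 active means inhibition above about 50%, limit read from the data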
* = called active by the depositor; i = inactive; x = no result shown.

SMILES | Bim-Mcl-1 | Calb biofilm kill | Arbovirus anti | Mcl1 Noxa PPI | Mcl1-Bid inh | m-calpain inh
C=CCn1c(=NC(=O)c2ccco2)sc2cc(C(=O)OCC)ccc21 | -3 | 15 | -3 | 24 | 51* | -28
COc1c(-c2ccc(O)cc2)oc2cc(O)cc(O)c2c1=O | x | 26 | x | 44 | -90 | 5
CC(=O)Oc1cc2c3c(c1)/C(=C1/SC(=S)NC1=O)C(=O)N3C(C)(C)C=C2C | x | 9 | x | 51* | -41 | 42
COc1ccc(CNc2ncnc3c2[nH]c2ccccc23)cc1 | x | 10 | x | 16 | -6 | -17
CCCc1nnc(NC(=O)CCC(=O)N2CCN(S(=O)(=O)c3ccc(C)cc3)CC2)s1 | x | 29 | x | 5 | 8 | 23
COc1ccc(C(=O)/C=C/C(=O)N(CC(=O)NC2CCCCC2)CC2CCCO2)c(O)c1 (stereo not drawn) | -6 | 7 | -5 | 68* | 30 | 30
O=C(Nc1scc(-c2ccc(F)cc2)c1C(=O)O)c1ccco1 | 0 | x | 35* | -35 | 16 | 3
CCc1cc(C(=O)O)c(NC(=O)/C=C/c2ccc(OC)c(OC)c2)s1 | 1 | 17 | 71* | 25 | -19 | -1
O=C(c1ccco1)N1C(=O)c2cccc3c(S(=O)(=O)N4CCCC4)ccc1c23 | -10 | x | 0 | 61* | 78* | -173
CCOC(=O)N1CCN(C(=O)CSCc2ccc(Br)cc2)CC1 | -2 | 7 | 7 | 8 | -23 | 21
COc1ccc(C)cc1NC(=O)C1COc2ccccc2O1 (stereo not drawn) | -4 | 20 | 50* | 3 | -15 | 4
COc1ccc(O)c(/C=N/n2c(-c3ccco3)csc2=Nc2cccnc2)c1 | 6 | 17 | -2 | 25 | -22 | 10
COc1cccc(/C=C2/SC(=O)N(C)C2=O)c1OCc1ccc(C(=O)O)cc1 | 67* | 11 | 2 | 3 | -19 | -9
CCCn1c(NCc2ccc3c(c2)OCO3)nc2ccccc21 | -2 | x | 12 | 18 | -4 | -8
O=S(=O)(/N=C(\c1ccccc1F)N1CCCCC1)c1ccccc1 | -3 | 6 | 2 | 3 | 3 | -15
CCOC(=O)c1ccc2c(c1)C1C=CCC1C(C(=O)O)N2 (stereo not drawn) | 3 | x | 0 | 104* | 62* | -69
O=C(O)Cn1cc(/C=c2/sc3nc4ccccc4n3c2=O)c2ccccc21 | 0 | 1 | 6 | 64* | -29 | -114
COc1cc2c(cc1OC)C(C)N(C(=O)c1sc(-c3cnccn3)nc1C)CC2 (stereo not drawn) | x | 18 | x | 4 | -11 | -2
O=C(Cc1ccc(F)cc1)Nc1nnc(SCC(=O)NC2CCCC2)s1 | 0 | 11 | -3 | 1 | 72* | -13
O=C1[C@H]2[C@@H](C(=O)N1c1cc(Cl)cc(Cl)c1)[C@]1(C(=O)Nc3ccccc31)N1CCC[C@@H]21 | -3 | x | 11 | 21 | -10 | -32
CCN1CCCc2cc(CN(CCN3CCOCC3)C(=S)Nc3ccccc3C)ccc21 | -1 | 12 | -5 | 72* | -99 | -40
CC1(C)C(=O)Nc2ccccc2N1C(=O)Cn1ncc(Cl)c(Cl)c1=O | x | 8 | x | 58* | -1 | -4
O=C(COC(=O)CCc1ccccc1)NC12CC3CC(CC(C3)C1)C2 | -1 | 11 | -1 | -7 | 10 | 50*
COc1ccc(CNC(=O)COC(=O)/C=C/c2cccc(Br)c2)cc1 | -3 | 6 | 7 | -8 | -20 | -9
O=C(NCN1C(=O)C2C3C=CC(C3)C2C1=O)Nc1ccccn1 (stereo not drawn) | 1 | x | 1 | -23 | -4 | 16
SMILES | Bim-Mcl-1 | Calb biofilm kill | Arbovirus anti | Mcl1 Noxa PPI | Mcl1-Bid inh | m-calpain inh
COc1ccc(N(CC(=O)NCCC2=CCCCC2)S(=O)(=O)c2c(C)[nH]c(=O)[nH]c2=O)cc1 | x | 25 | x | 19 | 6 | 11
CCOc1cc(/C=N\NC(=O)c2ccc(NC(=O)C(C)(C)C)cc2)ccc1OC(=O)c1ccc(OC)cc1 | -2 | x | -5 | 23 | 4 | -40
CCc1nnc(NC(=O)c2ccc(-c3ccc([N+](=O)[O-])cc3Cl)o2)s1 | 0 | 16 | -7 | 59* | 66* | -30
COc1ccc(-c2ccc(/C=N/NC(=O)c3cccnc3)o2)c([N+](=O)[O-])c1 | 1 | 13 | -5 | 74* | 38 | 21
CC(C)(O)C#Cc1ccc(CN2CCN(C3CCCCC3)C(CCO)C2)cc1 (stereo not drawn) | 0 | 10 | 2 | 81* | -38 | -3
COc1ccccc1NC(=O)/C=C\C(=O)O | -2 | 5 | 8 | 8 | -19 | 77*
CCc1c(C)sc(NC(=O)Cn2nc(C)c([N+](=O)[O-])c2C)c1C(N)=O | -9 | 5 | -11 | -29 | -45 | 5
CN(Cc1cn(-c2ccccc2)nc1-c1ccc(Cl)cc1)C(=O)CCC(=O)O | 1 | 15 | 11 | 21 | -19 | -17
CNCc1ccccc1Sc1cc(O)ccc1O | -2 | 23 | -9 | 99* | 40 | 10
CCCCCCc1cc2cc(C(=O)Nc3ccccc3OC)c(=O)oc2cc1O | -4 | -2 | 80* | 10 | -14 | -41
O=C(CCN1C(=O)COc2ccccc21)NCCN1CCOCC1 | 1 | x | -1 | 25 | -5 | 9
N=C(N)SCP(=O)(c1ccccc1)c1ccccc1 | x | 18 | x | 9 | 56* | -13
COc1ccc(NS(=O)(=O)c2cccc(C(=O)N/N=C/c3ccc4c(c3)OCCO4)c2)cc1 | -1 | -7 | -10 | 32 | 65* | -32
CC1C=CCC2C(=O)N(c3cc(Cl)ccc3O)C(=O)C12 (stereo not drawn) | -2 | 15 | -15 | -3 | -16 | -1
CCOC(=O)c1sc2nc(C)nc(SCC(=O)N(C)C3CCS(=O)(=O)C3)c2c1C (stereo not drawn) | -4 | 4 | 20 | 9 | -30 | 7
CCOc1ccc2nc(NC(=O)CSc3nc(-c4ccccc4)c(C#N)c(=O)[nH]3)sc2c1 | 0 | 11 | 62* | 48 | -8 | 29
O=C(Nc1nc(-c2cccnc2)cs1)c1cccc([N+](=O)[O-])c1 | -2 | 11 | -8 | 63* | 27 | -43
COc1ccccc1NC(=O)c1sc2ncn(Cc3ccc(C)cc3)c(=O)c2c1C | -3 | x | -14 | 14 | 74* | i
Cc1nnc(SCC(=O)Nc2nc(-c3ccccc3)cs2)n1N | -1 | x | 5 | 5 | -20 | -16
COc1ccc(Nc2cc(C)c3c(O)cccc3n2)cc1 | x | 6 | x | 77* | -58 | 17
COc1ccc(CC(=O)N(C)C2CCCCC2)cc1S(=O)(=O)N1CCOCC1 | 1 | 6 | 6 | 0 | -15 | -26
O=c1c(-c2c(O)cc(O)c3c(=O)cc(-c4ccc(O)cc4)oc23)c(-c2ccc(O)cc2)oc2cc(O)cc(O)c12 | x | 26 | x | 103* | -60 | 35
C=C1c2cccc(O)c2C(O)=C2C(=O)[C@]3(O)C(O)=C(C(N)=O)C(=O)[C@@H](N(C)C)[C@@H]3[C@@H](O)[C@H]12 | -6 | 24 | -2 | -8 | 3 | -68
CCOc1cc(CNCCO)cc(Br)c1OCc1ccc(Cl)cc1Cl | -4 | x | -30 | 33 | 16 | 23

Screens (PubChem BioAssay)
